Measurements published in ChEMBL document CHEMBL4706728, “Discovery of a Highly Selective and Potent TRPC3 Inhibitor with High Metabolic Stability and Low Toxicity” (ACS Med Chem Lett, 2021).
Calls of active or inactive are those of the source. The rule behind the calls is not given here.

Tests used:
Assay type in all cases: cell-based
[1] = biological target: Transient receptor potential cation channel subfamily A member 1 (Homo sapiens) (UniProt O75762); assay: Inhibition of human TRPA1 expressed in HEK293 cells assessed as inhibition of AITC-induced current at 10 uM by whole cell patch-clamp method
In short: (§1)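 TRP channels overexpressed in HEK293 cells (hTRPA1, rTRPV1, rTRPV4, mouse TRPC6, hTRPC7, hTRPM8). Whole-cell patch clamp with Ca2+-free solutions to avoid desensitization. Channels fully activated with high concentrations of their agonists (AITC for TRPA1, capsaicin for TRPV1, GSK1016790A for TRPV4), then 10 μM test compound perfused with agonist. Result expressed as percentage of peak current blocked; mean ± SD.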

[2] = biological target: T1, Short transient receptor potential channel 6 (Mus musculus) (UniProt Q61143); assay: Inhibition of mouse TRPC6 expressed in HEK293 cells assessed as inhibition of GSK170-induced current at 10 uM by whole cell patch-clamp method; in short: as §1
T1 sequence (whole entry): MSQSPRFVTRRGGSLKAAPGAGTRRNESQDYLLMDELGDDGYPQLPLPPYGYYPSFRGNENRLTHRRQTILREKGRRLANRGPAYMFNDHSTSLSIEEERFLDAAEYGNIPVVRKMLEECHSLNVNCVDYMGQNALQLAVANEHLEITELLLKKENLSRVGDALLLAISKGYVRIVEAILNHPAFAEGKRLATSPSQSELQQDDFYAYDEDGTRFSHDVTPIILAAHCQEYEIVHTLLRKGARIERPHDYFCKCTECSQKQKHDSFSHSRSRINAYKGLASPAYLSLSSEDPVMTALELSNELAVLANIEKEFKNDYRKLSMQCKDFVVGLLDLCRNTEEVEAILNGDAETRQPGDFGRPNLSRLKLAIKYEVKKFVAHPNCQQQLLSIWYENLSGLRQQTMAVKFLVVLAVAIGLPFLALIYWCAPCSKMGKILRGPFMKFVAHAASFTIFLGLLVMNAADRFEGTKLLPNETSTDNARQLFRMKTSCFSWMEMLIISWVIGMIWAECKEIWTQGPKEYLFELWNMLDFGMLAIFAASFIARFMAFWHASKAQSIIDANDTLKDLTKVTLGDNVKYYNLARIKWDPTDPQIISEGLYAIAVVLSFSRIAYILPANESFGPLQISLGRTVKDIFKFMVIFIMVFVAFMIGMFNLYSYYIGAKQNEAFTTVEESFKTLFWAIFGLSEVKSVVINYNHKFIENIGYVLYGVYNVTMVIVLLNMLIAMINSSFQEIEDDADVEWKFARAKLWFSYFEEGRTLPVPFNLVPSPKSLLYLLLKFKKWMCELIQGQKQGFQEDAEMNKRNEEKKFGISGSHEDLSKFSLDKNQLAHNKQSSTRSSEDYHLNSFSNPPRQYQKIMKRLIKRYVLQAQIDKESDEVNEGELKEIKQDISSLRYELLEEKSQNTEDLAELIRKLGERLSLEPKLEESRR

[3] = biological target: T2, Short transient receptor potential channel 7 (Homo sapiens) (UniProt Q9HCX4); assay: Inhibition of human TRPC7 expressed in HEK293 cells assessed as inhibition of GSK170-induced current at 10 uM by whole cell patch-clamp method; in short: as §1
T2 sequence (whole entry): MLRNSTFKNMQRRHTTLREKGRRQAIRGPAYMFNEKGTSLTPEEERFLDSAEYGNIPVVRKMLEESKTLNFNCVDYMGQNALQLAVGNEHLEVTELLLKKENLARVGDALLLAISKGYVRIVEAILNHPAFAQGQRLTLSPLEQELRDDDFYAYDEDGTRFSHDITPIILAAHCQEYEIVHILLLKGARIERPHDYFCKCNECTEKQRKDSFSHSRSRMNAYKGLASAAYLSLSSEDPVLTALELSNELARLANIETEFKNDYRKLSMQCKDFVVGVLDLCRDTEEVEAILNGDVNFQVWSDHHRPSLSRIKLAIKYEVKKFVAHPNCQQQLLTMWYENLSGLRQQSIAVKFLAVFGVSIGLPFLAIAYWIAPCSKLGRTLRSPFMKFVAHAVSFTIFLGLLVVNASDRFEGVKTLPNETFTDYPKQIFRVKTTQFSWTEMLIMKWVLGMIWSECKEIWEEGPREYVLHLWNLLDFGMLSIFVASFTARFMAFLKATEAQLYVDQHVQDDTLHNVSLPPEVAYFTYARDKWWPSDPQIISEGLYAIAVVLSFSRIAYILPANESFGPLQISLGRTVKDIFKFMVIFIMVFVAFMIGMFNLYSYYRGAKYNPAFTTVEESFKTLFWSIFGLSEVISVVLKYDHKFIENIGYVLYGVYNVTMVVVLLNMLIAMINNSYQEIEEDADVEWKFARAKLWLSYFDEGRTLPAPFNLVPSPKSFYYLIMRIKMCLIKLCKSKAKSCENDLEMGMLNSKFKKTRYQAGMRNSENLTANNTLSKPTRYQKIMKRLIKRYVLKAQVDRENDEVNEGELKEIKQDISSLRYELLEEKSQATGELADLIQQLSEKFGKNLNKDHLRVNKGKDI

[4] = biological target: Transient receptor potential cation channel subfamily M member 8 (Homo sapiens) (UniProt Q7Z2W7); assay: Inhibition of human TRPM8 expressed in HEK293 cells assessed as inhibition of […]-induced current at 10 uM by whole cell patch-clamp method; in short: as §1
Chain of Transient receptor potential cation channel subfamily M member 8 (Homo sapiens) (Q7Z2W7 whole entry, looked up): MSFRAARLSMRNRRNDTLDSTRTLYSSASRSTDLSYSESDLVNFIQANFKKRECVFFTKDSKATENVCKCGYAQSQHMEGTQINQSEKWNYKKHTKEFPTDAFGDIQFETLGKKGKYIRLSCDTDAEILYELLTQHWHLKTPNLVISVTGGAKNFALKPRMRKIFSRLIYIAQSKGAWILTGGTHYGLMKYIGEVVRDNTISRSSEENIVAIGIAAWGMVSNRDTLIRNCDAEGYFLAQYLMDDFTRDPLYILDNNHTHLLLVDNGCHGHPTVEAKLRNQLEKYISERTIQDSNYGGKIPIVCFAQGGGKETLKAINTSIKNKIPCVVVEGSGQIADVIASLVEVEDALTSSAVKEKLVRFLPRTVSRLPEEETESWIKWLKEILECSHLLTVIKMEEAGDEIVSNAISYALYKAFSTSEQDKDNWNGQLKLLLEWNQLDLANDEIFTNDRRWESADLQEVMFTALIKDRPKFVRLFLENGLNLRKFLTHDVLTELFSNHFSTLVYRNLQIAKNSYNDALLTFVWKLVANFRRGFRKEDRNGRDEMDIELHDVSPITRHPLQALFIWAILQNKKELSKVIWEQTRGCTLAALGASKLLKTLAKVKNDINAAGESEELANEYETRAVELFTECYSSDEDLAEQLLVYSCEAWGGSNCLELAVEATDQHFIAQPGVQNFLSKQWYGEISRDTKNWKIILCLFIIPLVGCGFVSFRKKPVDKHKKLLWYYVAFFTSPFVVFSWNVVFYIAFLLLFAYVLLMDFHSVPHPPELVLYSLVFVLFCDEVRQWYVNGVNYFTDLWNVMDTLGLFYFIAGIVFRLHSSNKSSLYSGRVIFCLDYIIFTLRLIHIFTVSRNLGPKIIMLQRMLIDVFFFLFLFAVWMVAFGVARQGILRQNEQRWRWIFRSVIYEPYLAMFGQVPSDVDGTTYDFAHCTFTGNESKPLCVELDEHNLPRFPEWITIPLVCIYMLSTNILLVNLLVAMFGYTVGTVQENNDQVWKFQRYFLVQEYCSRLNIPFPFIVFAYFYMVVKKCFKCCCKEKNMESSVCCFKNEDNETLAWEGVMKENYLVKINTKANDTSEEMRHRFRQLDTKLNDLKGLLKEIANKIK

Chain of Transient receptor potential cation channel subfamily A member 1 (Homo sapiens) (O75762 whole entry, the tested form may be a part): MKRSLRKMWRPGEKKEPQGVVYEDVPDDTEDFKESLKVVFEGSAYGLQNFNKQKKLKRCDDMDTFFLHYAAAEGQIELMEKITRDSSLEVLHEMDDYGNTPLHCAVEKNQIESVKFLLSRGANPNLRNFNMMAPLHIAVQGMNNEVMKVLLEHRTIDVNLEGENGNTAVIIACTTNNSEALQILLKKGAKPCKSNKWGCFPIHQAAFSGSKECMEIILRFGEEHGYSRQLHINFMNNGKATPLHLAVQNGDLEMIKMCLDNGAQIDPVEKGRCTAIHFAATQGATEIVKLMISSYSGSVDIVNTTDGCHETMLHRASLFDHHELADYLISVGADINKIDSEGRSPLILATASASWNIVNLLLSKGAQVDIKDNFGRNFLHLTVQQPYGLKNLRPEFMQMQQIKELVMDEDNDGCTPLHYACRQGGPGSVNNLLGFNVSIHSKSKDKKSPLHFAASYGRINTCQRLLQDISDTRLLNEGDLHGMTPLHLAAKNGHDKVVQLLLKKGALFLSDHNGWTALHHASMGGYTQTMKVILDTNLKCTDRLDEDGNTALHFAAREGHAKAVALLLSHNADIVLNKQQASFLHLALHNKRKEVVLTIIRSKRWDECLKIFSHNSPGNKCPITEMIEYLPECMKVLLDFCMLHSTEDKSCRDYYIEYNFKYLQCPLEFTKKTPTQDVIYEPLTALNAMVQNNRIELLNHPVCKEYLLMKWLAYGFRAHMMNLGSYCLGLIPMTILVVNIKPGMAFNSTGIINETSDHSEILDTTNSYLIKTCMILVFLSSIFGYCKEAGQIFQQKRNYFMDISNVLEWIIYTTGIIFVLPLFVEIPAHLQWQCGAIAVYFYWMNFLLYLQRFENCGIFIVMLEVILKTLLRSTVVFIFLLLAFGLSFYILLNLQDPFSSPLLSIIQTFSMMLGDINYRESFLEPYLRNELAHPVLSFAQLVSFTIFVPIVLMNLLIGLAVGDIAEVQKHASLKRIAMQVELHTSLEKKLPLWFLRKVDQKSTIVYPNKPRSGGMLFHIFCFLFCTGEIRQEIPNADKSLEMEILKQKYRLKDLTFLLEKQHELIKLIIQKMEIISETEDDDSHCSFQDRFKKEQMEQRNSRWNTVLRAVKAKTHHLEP

CCNC(=O)c1cnn(-c2ccc(-n3ccc(Cl)c(Cl)c3=O)cc2)c1C(F)(F)F
inhibition [1]: inactive | inhibition [2]: 39% | inhibition [3]: 26% | inhibition [4]: inactive
